Measurements: ChEMBL document CHEMBL1159310, “Indole and beta-carboline alkaloids from Geissospermum sericeum” (J Nat Prod, 2002)
pIC50: −log10 of the molar value.

What was measured:
Plasmodium falciparum [1] = test: Antiplasmodial activity against chloroquine-sensitive Plasmodium falciparum T9-96; format: functional, organism-based
Plasmodium falciparum [2] = test: Antiplasmodial activity against chloroquine-resistant Plasmodium falciparum K1; format: functional, organism-based
KB = test: Cytotoxicity against human KB cells after 48 hrs by MTT assay; format: cell-based
In short: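 Human KB cells (0.5 × 10^6 viable cells/mL in RPMI 1640 with 20% FCS) added to compound diluted in RPMI 1640 from […] DMSO stocks; 48 h at 37 °C. MTT (5 mg/mL) added for 15 min, supernatant discarded, cells solubilised in DMSO plus Sørensen's glycine buffer pH 10.5; OD read at 570 nm; IC50 by curve fitting.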

Plasmodium falciparum [3] = test: Selectivity for Plasmodium falciparum K1 to Plasmodium falciparum T9-96 as IC50 ratio; format: functional

Compound | pIC50 (Plasmodium falciparum [1]) | pIC50 (Plasmodium falciparum [2]) | pIC50 (KB) | Ratio IC50 (Plasmodium falciparum [3])
CC[C@@H]1CN2CC[C@@]34C(=Nc5ccccc53)[C@@H](CO)[C@H]1C[C@H]24 | 4.45 | 4.56 | < 4.40 | 
CC[C@@H]1C[N+]2([O-])CC[C@]34c5ccccc5N[C@H]3[C@@H](CO)[C@H]1C[C@@H]42 (some centres undefined) | < 4.40 | < 4.40 | < 4.40 | 
CCN(CC)CCCC(C)Nc1ccnc2cc(Cl)ccc12 (centres undefined) [CHLOROQUINE] |  |  | 4.69 | 
CCc1ccc2c3[nH]c4ccccc4c3cc[n+]2c1.[Cl-] [FLAVOPEREIRINE] | 5.74 | 4.94 | 4.97 | 6.3
CC[C@@H]1CN2CC[C@]34c5ccccc5N[C@H]3[C@@H](CO)[C@H]1C[C@H]24 [GEISSOSCHIZOLINE] | < 4.40 | < 4.40 | < 4.40 | 
